Assay outcomes from PubChem.
Shown are actives, neighbours in structure and some others; about 1.9% of the full set was active somewhere.
RanGTP-Impb inh: inhibitors of RanGTP-importin-beta interaction, primary screen, biochemical, FRET, CFP-Ran, YFP-importin-beta, homogeneous. cell-free CFP-Ran/YFP-importin-beta FRET ratio. inhibition, % (concentration not given with the values). 300,000 tested, 1.1% active;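 active = more than half of the replicate wells show a fall in the fluorescence ratio signal beyond about 16%, limit read from the data, passing the limit was not always enough; inconclusive = exactly half of the replicate wells pass the set limit; inactive = fewer than half of replicates pass the limit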
CaV13 FRET inh: Disruptors of the CACNA1D IQ motif to Ca2+-dependent inactivation inhibitor domain association, primary screening, Förster resonance energy transfer in intact living …; HEK cells, CFP/YFP FRET ICDI-IQ, plate reader, 10 min; percent FRET-ratio fall versus neutral wells; 340,000 tested, 0.098% active; inhibition, % at 12.3 µM;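 active = mean replicate inhibition of at least 30% and at least 1% of replicates passing that level; inconclusive = only one of the two criteria is met; inactive = neither criterion is met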
LANA-H2A inh: blocks KSHV LANA binding to histone H2A/H2B; cell-free LANA-H2A/H2B peptide, fluorescence polarization; 320,000 tested, 0.6% active; AID 2629; inhibition, % (test concentration not listed); in the data active = inhibition mostly above about 10%, no sharp cut-off; inactive = mostly below about 6.7%
Runt-CBFb FRET: inhibitors of human RUNX1 Runt domain binding to CBFb | Cerulean-Runt/Venus-CBFb FRET ratio 530/480, 1 h | inhibition, % at 20 µM | Q01196+Q13951 | 220,000 tested, 0.46% active;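 active = inhibition over about 50% at 20 µM in the single-dose screen, limit read from the data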
Target sequence (Q01196 whole entry, looked up, the tested form may be a part): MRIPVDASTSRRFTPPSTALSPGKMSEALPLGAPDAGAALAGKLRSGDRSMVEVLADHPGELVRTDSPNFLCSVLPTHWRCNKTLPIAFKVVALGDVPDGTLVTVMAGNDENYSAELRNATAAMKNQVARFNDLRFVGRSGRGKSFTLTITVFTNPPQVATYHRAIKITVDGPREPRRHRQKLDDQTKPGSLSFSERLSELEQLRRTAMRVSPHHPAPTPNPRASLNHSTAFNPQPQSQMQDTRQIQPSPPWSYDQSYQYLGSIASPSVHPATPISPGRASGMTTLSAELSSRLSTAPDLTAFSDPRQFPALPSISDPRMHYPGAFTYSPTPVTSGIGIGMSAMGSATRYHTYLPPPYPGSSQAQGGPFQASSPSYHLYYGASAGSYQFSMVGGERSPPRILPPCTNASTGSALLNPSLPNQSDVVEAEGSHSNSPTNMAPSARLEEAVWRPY
Target sequence (Q13951 whole entry, looked up, the tested form may be a part): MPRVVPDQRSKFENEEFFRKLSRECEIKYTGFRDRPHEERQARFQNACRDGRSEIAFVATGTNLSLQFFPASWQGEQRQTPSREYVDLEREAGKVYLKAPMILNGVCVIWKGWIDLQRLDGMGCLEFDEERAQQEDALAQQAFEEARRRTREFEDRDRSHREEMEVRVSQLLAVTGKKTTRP
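Measured by: fluorescence energy transfer, 422 nm excitation, 530/480 nm emission; test system: Cerulean-tagged RUNX1 Runt domain (FRET donor) fusion protein; buffer or medium: Tris pH 7.5 buffer with BSA; compound: one dose, 20 µM compound, 1% DMSO; times: two 1 h room-temperature incubations shielded from light; benchmarks: unlabeled CBFb 5 µM, positive control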
HDAC3 inhib: blocks human histone deacetylase 3. O15379. recombinant HDAC3, fluorogenic peptide/trypsin coupled, fluorescence. inhibition, % at 8.3 µM. 320,000 tested, 0.15% active; in the data active = inhibition above about 26%, passing the limit was not always enough; inconclusive = no clear call, values can overlap the other calls
Runt-SMMHC FRET: Runt domain-CBFb-SMMHC interaction inhibition; 220,000 tested, 0.74% active; AID 1434; inhibition, % at 20 µM; Cerulean-Runt/Venus-CBFb-SMMHC FRET ratio 530/480, 1 h; Q01196+Q13951;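 active = mean inhibition across duplicate retests at 20 µM reaching about 50%, limit read from the data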;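 also: inhibitors lower the FRET ratio by blocking Runt binding to CBFb-SMMHC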
Each line names hits and unclear results; the compound was inactive in the other large screens.

Cc1ccc(S(=O)(=O)Oc2ccccc2C=C2C(=O)NC(=O)NC2=O)cc1	none (no result: RanGTP-Impb inh, LANA-H2A inh, Runt-CBFb FRET, HDAC3 inhib, Runt-SMMHC FRET)
CC1CCN(CC(=O)c2cccc(C(F)(F)F)c2)CC1	none (no result: Runt-CBFb FRET, Runt-SMMHC FRET)
COc1ccc2[nH]c3c(c2c1)CCNC3C (stereo not given)	none (no result: Runt-CBFb FRET, Runt-SMMHC FRET)
COc1ccc2c3c([nH]c2c1)C(C)NCC3 (stereo not given)	RanGTP-Impb inh inconclusive, Runt-SMMHC FRET 85 (no result: CaV13 FRET inh)
C[C@]12CCC3C(CC[C@H]4C[C@H](O)CC[C@]34C)C1C[C@@H](O)[C@H]2O (stereo not given in full)	none (no result: RanGTP-Impb inh, LANA-H2A inh, Runt-CBFb FRET, HDAC3 inhib, Runt-SMMHC FRET)
CCCCn1c(NC(=O)c2ccc(Br)o2)c(C(=O)OCC)c2nc3ccccc3nc21	HDAC3 inhib inconclusive (no result: RanGTP-Impb inh)
Cn1cnnc1Sc1cc(N2CCNCC2)ccc1[N+](=O)[O-]	none
Cc1cc(N2CCNC[C@@H]2C)ccc1N1CCN[C@@H](C)C1	none (no result: RanGTP-Impb inh, LANA-H2A inh, Runt-CBFb FRET, HDAC3 inhib, Runt-SMMHC FRET)
CCCCn1c(NS(=O)(=O)c2ccccc2)c(C(=O)OCC)c2nc3ccccc3nc21	RanGTP-Impb inh 85
Cc1ccc2c(c1)c(=O)c1c3n2CCN(CC2CO2)C3CC1 (stereo not given)	RanGTP-Impb inh 29
CC(=O)O[C@H]1CCC2C3CCC4=CC(=O)CCC4=C3C=C[C@@]21C (stereo not given in full)	RanGTP-Impb inh 32 (no result: Runt-CBFb FRET, Runt-SMMHC FRET)
CC/C(=N\NC(=O)c1ccccc1)c1c(O)n(Cc2ccccc2)c(=O)[nH]c1=O	none
CC1=C2CCC3C(CCC4=CC(=O)CCC43C)C2CC1 (stereo not given)	none (no result: RanGTP-Impb inh, LANA-H2A inh, Runt-CBFb FRET, HDAC3 inhib, Runt-SMMHC FRET)
CCCCn1c(N)c(C(=O)NCCN2CCOCC2)c2nc3ccccc3nc21	RanGTP-Impb inh 83, Runt-SMMHC FRET 65
CCOP(=S)(OCC)Oc1nc(Cl)c(Cl)cc1Cl	LANA-H2A inh active (no result: RanGTP-Impb inh, CaV13 FRET inh, Runt-CBFb FRET, Runt-SMMHC FRET)
COc1ccc(CCNCc2ccccc2F)cc1	none (no result: Runt-CBFb FRET, Runt-SMMHC FRET)
O=C1CCCN1c1ccc(S(=O)(=O)O)cc1 (tested in a mixture with another compound)	none
O=C(NCCN1CCOCC1)c1ccc(Cl)nc1Cl	none
NP(=O)(OCCCc1ccccc1)c1ccccc1 (stereo not given)	none (no result: Runt-CBFb FRET, Runt-SMMHC FRET)
O=C(Cc1ccccc1)OCCN1CCOCC1	none
Nc1c(C(=O)OCc2ccccc2)c2nc3ccccc3nc2n1Cc1cccs1	none
COCCCNC(=O)c1c(NC(=O)c2ccccc2Cl)n(Cc2ccccc2)c2nc3ccccc3nc12	RanGTP-Impb inh 71, Runt-SMMHC FRET 63
Nc1c(C(=O)NCCN2CCOCC2)c2nc3ccccc3nc2n1Cc1ccccc1	RanGTP-Impb inh 63, Runt-CBFb FRET 78, Runt-SMMHC FRET 81
CCOC(=O)c1cn2nc(OP(=S)(OCC)OCC)cc2nc1C	none (no result: RanGTP-Impb inh)
COc1ccc(-n2c(O)c(/C=C3\C=Nc4ccc(Br)cc43)c(=O)[nH]c2=O)cc1	LANA-H2A inh 13 (no result: Runt-CBFb FRET, Runt-SMMHC FRET)
C=C[C@H]1CN2CC[C@H]1C[C@H]2[C@H](O)c1ccnc2ccccc12	none (no result: RanGTP-Impb inh, Runt-CBFb FRET, Runt-SMMHC FRET)
CC(C)CCNC(=O)c1cc(C(=O)c2cc(Br)ccc2O)cn(CCC(C)C)c1=O	none
CC[C@@H]1C=CC=CC[C@H](C)[C@@H](O)[C@@H](C)C(=O)[C@H](C)[C@@H](O)[C@H](C)C(=O)[C@H](C)[C@@H](O)[C@H](C)C=CC(=O)O[C@H]2[C@@H](C)[C@@H](CC1)O[C@@]1(CC[C@@H](C)[C@@H](C[C@H](C)O)O1)[C@@H]2C	HDAC3 inhib 50 (no result: CaV13 FRET inh, Runt-CBFb FRET, Runt-SMMHC FRET)
COc1ccc(-n2c(O)c(/C=C3\C=Nc4ccc(Br)cc43)c(=O)[nH]c2=O)c(OC)c1	none (no result: Runt-CBFb FRET, Runt-SMMHC FRET)
CC(C(=O)c1c[nH]c2ccccc12)N1CCSCC1 (stereo not given)	LANA-H2A inh 23 (no result: CaV13 FRET inh, Runt-CBFb FRET)
Nc1c(C(=O)NCCN2CCOCC2)c2nc3ccccc3nc2n1Cc1ccco1	RanGTP-Impb inh 64, Runt-CBFb FRET 72 (no result: CaV13 FRET inh, Runt-SMMHC FRET)
O=c1[nH]c(=O)n(Cc2ccccc2)c(O)c1/C=C1\C=Nc2ccccc21	Runt-SMMHC FRET 93
O=C(CCN1CCCCC1)Nc1ccc(Br)cc1C(=O)c1ccccc1	LANA-H2A inh 19 (no result: Runt-CBFb FRET, Runt-SMMHC FRET)
COc1ccc(CCNC(=O)c2c(N)n(CCN3CCOCC3)c3nc4ccccc4nc23)cc1	RanGTP-Impb inh 69, Runt-CBFb FRET 67, Runt-SMMHC FRET 83
